Source: ChEMBL document CHEMBL3272052, “Imidazo[1,2-a]-s-triazine nucleosides. Synthesis and antiviral activity of the N-bridgehead guanine, guanosine, and guanosine monophosphate analogues of imidazo[1,2-a]-s-triazine” (J Med Chem, 1978)
Activity calls are given as the source filed them. The calls are words filed in the database; no cut-off is given here.

Tests used:
Type in all cases: functional, organism-based
Enterovirus [1] = assay: Antiviral activity against Rhinovirus 13 infected in human KB cells assessed as inhibition of virus-induced cytopathic effect after 72 hrs by microscopic analysis relative to control
Method in brief: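 KB (human nasopharyngeal carcinoma) monolayers, 19-24 h old, were infected with 320 CCID50 of virus. Compound was added within 15 min at one-half-log dilutions from 1000 to 1 µg/mL. After 72 h at 37 °C, CPE and cytotoxicity were scored microscopically (0-4). The virus rating sums the control-minus-treated CPE scores over all levels, halving any level showing partial toxicity.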

Enterovirus [2] = assay: Antiviral activity against Rhinovirus 8 infected in human KB cells assessed as inhibition of virus-induced cytopathic effect after 72 hrs by microscopic analysis relative to control
Enterovirus [3] = assay: Antiviral activity against Rhinovirus 1A infected in human KB cells assessed as inhibition of virus-induced cytopathic effect after 72 hrs by microscopic analysis relative to control
Enterovirus [4] = assay: Antiviral activity against Rhinovirus 30 infected in human KB cells assessed as inhibition of virus-induced cytopathic effect after 72 hrs by microscopic analysis relative to control
Enterovirus [5] = assay: Antiviral activity against Rhinovirus 2 infected in human KB cells assessed as inhibition of virus-induced cytopathic effect after 72 hrs by microscopic analysis relative to control

| SMILES | inhibition (Enterovirus [1]) | inhibition (Enterovirus [2]) | inhibition (Enterovirus [3]) | inhibition (Enterovirus [4]) | inhibition (Enterovirus [5]) |
| --- | --- | --- | --- | --- | --- |
| O=c1[nH]c(=O)n2ccnc2[nH]1 | inactive | – | – | – | – |
| O=c1nc2n([C@@H]3O[C@H](CO)[C@@H](O)[C@H]3O)ccn2c(=O)[nH]1 | inactive | – | – | – | – |
| NC(=O)c1ncn([C@@H]2O[C@H](CO)[C@@H](O)[C@H]2O)n1 | Active | Active | Active | Active | Active |
| Nc1nc(=O)n2ccn([C@@H]3O[C@H](CO)[C@@H](O)[C@H]3O)c2n1 | inactive | inactive | Active | inactive | Active |
| Nc1nc(=O)n2ccn([C@@H]3O[C@H](COP(=O)(O)O)[C@@H](O)[C@H]3O)c2n1 | inactive | inactive | inactive | inactive | Active |
| Nc1nc(=O)n2ccn([C@@H]3O[C@H](COC(=O)c4ccccc4)[C@@H](OC(=O)c4ccccc4)[C@H]3OC(=O)c3ccccc3)c2n1 | inactive | – | – | – | – |
| Nc1nc(=O)n2cc[nH]c2n1 | Active | Active | Active | Active | Active |
